pIC50: −log10 of the molar value.
Legend:
[1] = Inhibition of HIV1 gp120 binding to CD4 by SPR competition binding assay; set-up: species or system Human immunodeficiency virus 1
[2] = Inhibition of HIV1 gp120 binding to 17b antibody by SPR competition binding assay; set-up: species or system Human immunodeficiency virus 1
[3] = Stability assessed as trypsin (unknown origin)-mediated compound degradation incubated for 5 hrs at 37 degC by HPLC and ESI-MS method; type: ADME; conditions: human
Summary of the method: (§1)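 Each peptide was incubated on its own with a single protease (trypsin or chymotrypsin) at 37 °C. Digestion was tracked by HPLC and ESI-MS for remaining intact peptide. For chymotrypsin, samples were taken after 30 min, and the cyclic peptide was also checked after 20 h and 40 h.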

[4] = Stability assessed as chymotrypsin (unknown origin)-mediated compound degradation incubated for 5 hrs at 37 degC by HPLC and ESI-MS method; type: ADME; conditions: human
Summary of the method: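 Each peptide incubated on its own with chymotrypsin at 37 °C. Digestion followed over time by HPLC, with ESI-MS used to check the intact peptide and its fragments. Extended sampling at 20 h and 40 h was also done.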

[5] = Stability assessed as chymotrypsin (unknown origin)-mediated compound degradation incubated for 30 mins at 37 degC by HPLC and ESI-MS method; type: ADME; conditions: human, 0.5 h; summary of the method: as §1
[6] = Stability assessed as chymotrypsin (unknown origin)-mediated compound degradation incubated for 20 hrs at 37 degC by HPLC and ESI-MS method; type: ADME; conditions: human; summary of the method: as §1
[7] = Stability assessed as chymotrypsin (unknown origin)-mediated compound degradation incubated for 40 hrs at 37 degC by HPLC and ESI-MS method; type: ADME; conditions: human; summary of the method: as §1

| pIC50 [1] | pIC50 [2] | Structure (SMILES) | further results |
| --- | --- | --- | --- |
| < 4.40 | < 4.40 | CC[C@@H](C)[C@H]1NC(=O)[C@@H](CC(N)=O)NC(=O)[C@@H](N)CCC(=O)NCCCC[C@H](C(N)=O)NC(=O)[C@@H](Cc2c[nH]c3ccccc23)NC(=O)[C@H]2C[C@@H](n3cc(CCc4ccccc4)nn3)CN2C1=O | – |
| 7.07 | 7.02 | CC[C@@H](C)[C@H]1NC(=O)[C@@H](CC(N)=O)NC(=O)[C@@H](N)CC(=O)NCCCC[C@H](C(N)=O)NC(=O)[C@@H](Cc2c[nH]c3ccccc23)NC(=O)[C@H]2C[C@@H](n3cc(CCc4ccccc4)nn3)CN2C1=O | Stability ([3]; 5 h): Stable; Stability [4]: Stable; Stability [5]: Stable; Stability [6]: Stable; Stability [7]: Stable |
| < 4.70 | < 4.70 | CC[C@@H](C)[C@H]1NC(=O)[C@@H](CC(N)=O)NC(=O)[C@@H](N)CCC(=O)NCC[C@H](C(N)=O)NC(=O)[C@@H](Cc2c[nH]c3ccccc23)NC(=O)[C@H]2C[C@@H](n3cc(CCc4ccccc4)nn3)CN2C1=O | – |

The remaining lines, values behind:

| Structure (SMILES) | pIC50 [1] | pIC50 [2] | further results |
| --- | --- | --- | --- |
| CC[C@@H](C)[C@@H](N)C(=O)N[C@H]1CCC(=O)NCCCC[C@H](C(N)=O)NC(=O)[C@@H](Cc2c[nH]c3ccccc23)NC(=O)[C@H]2C[C@@H](n3cc(CCc4ccccc4)nn3)CN2C(=O)[C@@H]([C@H](C)CC)NC(=O)[C@@H](CC(N)=O)NC1=O | 6.86 | 6.57 | – |
| CC[C@@H](C)[C@H]1NC(=O)[C@@H](CC(N)=O)NC(=O)[C@@H](N)CC(=O)NCCC[C@H](C(N)=O)NC(=O)[C@@H](Cc2c[nH]c3ccccc23)NC(=O)[C@H]2C[C@@H](n3cc(CCc4ccccc4)nn3)CN2C1=O | 5.24 | 5.41 | – |
| CC[C@@H](C)[C@H]1NC(=O)[C@@H](CC(N)=O)NC(=O)[C@@H](N)CC(=O)NCC[C@H](C(N)=O)NC(=O)[C@@H](Cc2c[nH]c3ccccc23)NC(=O)[C@H]2C[C@@H](n3cc(CCc4ccccc4)nn3)CN2C1=O | 6.30 | 6.40 | – |
| CC[C@@H](C)[C@@H](NC(=O)[C@@H](CC(N)=O)NC(=O)[C@@H](N)CC(=O)O)C(=O)N1C[C@H](n2cc(CCc3ccccc3)nn2)C[C@@H]1C(=O)N[C@H](Cc1c[nH]c2ccccc12)C(=O)N[C@H](CCCCN)C(N)=O | – | – | metabolised at 5 h ([3]; trypsin, read-out: Drug degradation): 60%; Drug degradation [4]: 60%; Drug degradation [5]: 100% |
